The source of these data is ChEMBL document CHEMBL1124054, “Synthesis and biological activity of ketomethylene-containing nonapeptide analogues of snake venom angiotensin converting enzyme inhibitors” (J Med Chem, 1988).

The target of series [1] is Angiotensin-converting enzyme (Oryctolagus cuniculus) (UniProt P12822). As to the kind of experiment: Inhibition of Angiotensin I converting enzyme from rabbit lung. The following applies: read-out: I50.
Another series has as its system trypsin. As to the kind of experiment: Time required for 50% degradation by trypsin. The series is classed as ADME. The following applies: read-out: Time.
Series [2] is described as follows: Time required for degradation by pepsin (none). The series is classed as ADME.
Series [3] can be described thus: Time required for 50% degradation in rat stomach homogenate. The series is classed as ADME. Conditions: read-out: Time (converted). The method in brief:
(§1)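 Peptide, partially neutralized with 0.1 N HCl, incubated at 37 °C with 150 mg rat stomach homogenate. Breakdown monitored by TLC.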

The species named for series [4] is Rattus norvegicus. Nature of the series: Time required for 100% degradation in rat intestinal homogenate. The series is classed as ADME. Summed up: (§2)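 Rat small intestine was taken immediately after sacrifice and minced in Krebs Ringer (10 mL/g). Peptide (0.2–0.5 μmol) mixed with homogenate (1.0 mL per μmol), shaken at 37 °C. Degradation followed by TLC.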
The nature of series [5]: Time required for 100% degradation by trypsin. It is filed as ADME.
The nature of series [6]: Time required for 50% degradation in rat intestinal homogenate. It is filed as ADME. Conditions: read-out: Time (converted). The method in brief:
as §2

The species named for series [7] is Rattus norvegicus. As to the kind of experiment: Time required for 100% degradation in rat stomach homogenate. It is filed as ADME. Summed up:
as §1

The test system of another series is chymotrypsin. Nature of the series: Time required for 50% degradation by chymotrypsin. Conditions: read-out: Time (converted). It is filed as ADME. The method in brief:
(§3)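 Peptide (0.5–1.0 μmol) in 0.1 M Tris, pH 7.8, stirred at room temperature with chymotrypsin (37 units dissolved in 50 mL cold 0.001 N HCl; 0.050 mL per μmol peptide). Degradation followed over time by TLC.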

Series [8] has as its target T1, Angiotensin-converting enzyme (Rattus norvegicus, UniProt P47820).
T1 sequence (P47820 whole entry): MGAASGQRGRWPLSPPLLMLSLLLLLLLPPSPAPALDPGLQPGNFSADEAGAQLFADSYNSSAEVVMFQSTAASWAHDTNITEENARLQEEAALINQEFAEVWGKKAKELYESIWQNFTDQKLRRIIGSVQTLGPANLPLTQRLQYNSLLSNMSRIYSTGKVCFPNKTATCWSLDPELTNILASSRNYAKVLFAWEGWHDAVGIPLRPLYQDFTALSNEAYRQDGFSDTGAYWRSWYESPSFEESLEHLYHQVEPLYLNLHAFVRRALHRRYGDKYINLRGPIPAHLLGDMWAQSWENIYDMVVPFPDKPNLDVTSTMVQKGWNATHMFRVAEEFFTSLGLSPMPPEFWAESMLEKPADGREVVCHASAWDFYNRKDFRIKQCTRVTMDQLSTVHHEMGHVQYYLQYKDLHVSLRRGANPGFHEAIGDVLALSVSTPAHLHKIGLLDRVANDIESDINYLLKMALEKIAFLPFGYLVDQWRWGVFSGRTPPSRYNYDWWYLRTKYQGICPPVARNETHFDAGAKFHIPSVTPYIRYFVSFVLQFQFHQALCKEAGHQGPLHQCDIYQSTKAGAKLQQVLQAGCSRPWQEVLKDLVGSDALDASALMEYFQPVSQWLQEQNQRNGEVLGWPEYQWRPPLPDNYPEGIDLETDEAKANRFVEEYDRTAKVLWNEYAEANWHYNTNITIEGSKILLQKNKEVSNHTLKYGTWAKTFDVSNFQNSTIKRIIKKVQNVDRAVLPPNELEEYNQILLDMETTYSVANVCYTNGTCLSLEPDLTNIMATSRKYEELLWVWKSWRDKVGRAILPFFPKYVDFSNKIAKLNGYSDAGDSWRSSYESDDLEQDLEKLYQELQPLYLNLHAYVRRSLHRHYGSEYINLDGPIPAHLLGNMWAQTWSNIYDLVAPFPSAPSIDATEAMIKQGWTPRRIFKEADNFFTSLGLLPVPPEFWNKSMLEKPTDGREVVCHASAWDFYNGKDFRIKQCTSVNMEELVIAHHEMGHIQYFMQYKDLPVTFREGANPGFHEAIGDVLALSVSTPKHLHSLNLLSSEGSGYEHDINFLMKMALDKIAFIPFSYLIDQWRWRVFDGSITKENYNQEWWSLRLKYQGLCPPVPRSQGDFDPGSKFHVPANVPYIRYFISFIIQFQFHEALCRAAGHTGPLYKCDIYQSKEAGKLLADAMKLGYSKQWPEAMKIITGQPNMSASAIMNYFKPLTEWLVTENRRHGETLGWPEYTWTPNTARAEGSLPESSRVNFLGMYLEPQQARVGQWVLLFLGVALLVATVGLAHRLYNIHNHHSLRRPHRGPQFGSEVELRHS
As to the kind of experiment: Inhibition of Angiotensin I converting enzyme in normotensive rat. It is filed as functional. The following applies: read-out: I50 (converted).

Series [9] concerns Rattus norvegicus. Nature of the series: Inhibition of angiotensin I induced blood pressure in normotensive anesthetized rats at 10 ug/kg (i.v.) for 10 min. It is filed as functional. Summed up:
(§4)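 Male Sprague-Dawley normotensive rats (290-540 g), pentobarbital-anesthetized (50 mg/kg ip), intubated. Jugular vein cannulated for iv dosing and carotid artery for blood pressure. Control pressor response to angiotensin I (175 ng/kg iv) taken after vehicle (1 mL/kg). Compound given iv in distilled water or 5% sodium bicarbonate. Angiotensin I challenge repeated at 1.5 to 75 min, rise in pressure compared with control.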

Series [10] deals with Rattus norvegicus. As to the kind of experiment: Inhibition of angiotensin I induced blood pressure in normotensive anesthetized rats at 10 ug/kg (i.v.) for 1.5 min. The series is classed as functional. The method in brief:
as §4

Series [11] concerns Rattus norvegicus. As to the kind of experiment: Inhibition of angiotensin I induced blood pressure in normotensive anesthetized rats at 30 ug/kg (i.v.) for 1.5 min. It is filed as functional. The method in brief: as §4
Series [12] deals with Rattus norvegicus. As to the kind of experiment: Inhibition of angiotensin I induced blood pressure in normotensive anesthetized rats at 30 ug/kg (i.v.) for 10 min. The series is classed as functional. Summed up:
as §4

For series [13], the system named is Rattus norvegicus. Nature of the series: Inhibition of angiotensin I induced blood pressure in normotensive anesthetized rats at 30 ug/kg (i.v.) for 5 min. The series is classed as functional. The method in brief:
as §4

A short description of series [14]: Time required for degradation by trypsin (none). The series is classed as ADME.
A further series has as its system pepsin. As to the kind of experiment: Time required for 50% degradation by pepsin. The series is classed as ADME. The following applies: read-out: Time (converted).
Series [15] has as its system Rattus norvegicus. As to the kind of experiment: Inhibition of angiotensin I induced blood pressure in normotensive anesthetized rats at 10 ug/kg (i.v.) for 75 min. The series is classed as functional. The following applies: in the assay text read “30 ug/kg” for “10 ug/kg”. The method in brief: as §4
The subject of series [16] is Rattus norvegicus. Nature of the series: Inhibition of angiotensin I induced blood pressure in normotensive anesthetized rats at 30 ug/kg (i.v.) for 30 min. The series is classed as functional. The method in brief:
as §4

The test system of series [17] is Rattus norvegicus. As to the kind of experiment: Inhibition of angiotensin I induced blood pressure in normotensive anesthetized rats at 1 ug/kg (i.v.) for 10 min. It is filed as functional. Summed up:
as §4

Series [18] in a line: Time required for degradation by chymotrypsin (none). The series is classed as ADME. The method in brief: as §3
Series [19] concerns Rattus norvegicus. As to the kind of experiment: Inhibition of angiotensin I induced blood pressure in normotensive anesthetized rats at 1 ug/kg (i.v.) for 30 min. The series is classed as functional. The method in brief:
as §4

Series [20] deals with Rattus norvegicus. As to the kind of experiment: Inhibition of angiotensin I induced blood pressure in normotensive anesthetized rats at 10 ug/kg (i.v.) for 5 min. The series is classed as functional. Summed up: as §4
Series [21] has as its system Rattus norvegicus. As to the kind of experiment: Inhibition of angiotensin I induced blood pressure in normotensive anesthetized rats at 1 ug/kg (i.v.) for 1.5 min. It is filed as functional. Summed up:
as §4

The test system of series [22] is Rattus norvegicus. Nature of the series: Inhibition of angiotensin I induced blood pressure in normotensive anesthetized rats at 1 ug/kg (i.v.) for 5 min. The series is classed as functional. The method in brief:
as §4

Series [23] relates to Rattus norvegicus. As to the kind of experiment: Inhibition of angiotensin I induced blood pressure in normotensive anesthetized rats at 10 ug/kg (i.v.) for 30 min. It is filed as functional. Summed up: as §4

Molecules are shown by their SMILES. Starred links: 1 amine or outer side, 2 acyl side, 3 side chain; linkers in the order of their positions; H or OH if unused. Non-standard residues stand in square brackets, D forms with d. Residues, ends and D or L forms follow the SMILES beside them. *: point of attachment. X2 = O=C(CCC(=O)[*:2])[C@H](Cc1ccccc1)N[*:1]; X1 = O=C(CCC(=O)[*:2])[C@@H]1CCCN1[*:1]; X3 = O=C1CCN([*:1])[C@H]1C(=O)[*:2]; Cyclobutanecarbonyl = O=C(C1CCC1)*; pGlu = O=C1CC[C@@H](C(=O)O)N1; Nle = CCCC[C@H](N)C(=O)O

Consider `CC[C@H](C)[C@H](NC(=O)[C@H](CCC(N)=O)NC(=O)[C@@H]1CCCN1C(=O)CNC(=O)[C@@H]1CCCN1C(=O)[C@H](Cc1c[nH]c2ccccc12)NC(=O)[C@@H]1CCC(=O)N1)C(=O)N1CCC[C@H]1C(=O)N1CCC[C@H]1C(=O)O` ([pGlu]WPGPQIPP-OH), for which, in series [1], the IC50 was found to be 1900 nM.
In the case of `NCCCC[C@H](NC(=O)[C@@H]1CCCN1C(=O)CNC(=O)[C@@H]1CCCN1C(=O)[C@H](Cc1ccc(O)cc1)NC(=O)C1CCC1)C(=O)N[C@@H](Cc1ccccc1)C(=O)NCC(=O)N1CCC[C@H]1C(=O)O` (Cyclobutanecarbonyl-YPGPKFGP-OH), in series [1], the IC50 stood at 340 nM. Also, the half-life with trypsin was < 5 min; in series [3], > 60 min; in series [6] it was 20 min; in the series with chymotrypsin, 1320 min. In addition, the Time in series [2] stood at 24 h; in the series filed under Rattus norvegicus [4] it was 40 min; in series [5], 20 min; in the series filed under Rattus norvegicus [7], 5 h.
Consider `C[C@H](NC(=O)[C@H](Cc1ccccc1)NC(=O)[C@H](CCCCN)NC(=O)[C@@H]1NCCC1=O)C(=O)N1CCC[C@H]1C(=O)O` (H-[X3]KFAP-OH), for which the IC50 in series [8] is 87.3 nM.
On the same count and under the same terms, then `CCCC[C@H](NC(=O)[C@@H]1CCC(=O)N1)C(=O)N[C@@H](Cc1ccccc1)C(=O)N[C@@H](C)C(=O)N1CCC[C@H]1C(=O)O` ([pGlu][Nle]FAP-OH), with 359 nM.
As for `CCCC[C@H](NC(=O)[C@@H]1CCCN1C(=O)CCC(=O)[C@@H]1CCCN1C(=O)[C@H](Cc1ccc(O)cc1)NC(=O)C1CCC1)C(=O)N[C@@H](Cc1ccccc1)C(=O)CCC(=O)N1CCC[C@H]1C(=O)O` (Cyclobutanecarbonyl-Y[X1]P[Nle][X2]P-OH), the IC50 in series [1] came to 8 nM. For the same molecule, the Inhibition over time in the series on Rattus norvegicus [9] is recorded as 14.5%; in the series on Rattus norvegicus [10], 64.3%; in the series with Rattus norvegicus [11] it was 88.5%; in the series with Rattus norvegicus [12], 37%; with Rattus norvegicus [13], 59.8%; in the series with Rattus norvegicus [15], 0%. Besides, the Inhibition over time in the series on Rattus norvegicus [16] is listed as 30.8%; in the series with Rattus norvegicus [17], 24.3%; in the series on Rattus norvegicus [19], 22.4%; in the series on Rattus norvegicus [20], 27.5%; in the series with Rattus norvegicus [21] it was 26.3%; in the series with Rattus norvegicus [22], 25.6%. In addition, in the series with Rattus norvegicus [23], the Inhibition over time is recorded as 0%. For the same molecule, the half-life in [3] was 300 min; in series [6] it was 420 min; in the series with pepsin, 180 min. In addition, the Time in the series filed under Rattus norvegicus [4] came to 1380 min; in series [14] it was 24 h; in [18], 24 h.
`C[C@H](NC(=O)[C@H](Cc1ccccc1)NC(=O)[C@H](CCCCN)NC(=O)C1CCC1)C(=O)N1CCC[C@H]1C(=O)O` (Cyclobutanecarbonyl-KFAP-OH): the IC50 in series [1] came out at 40 nM.
